From ChEMBL document CHEMBL3244007, “Resolution of antimalarial agents via complex formation with alpha-(2,4,5,7-tetranitro-9-fluorenylideneaminooxy) propionic acid” (J Med Chem, 1978)
Calls of active or inactive are those of the source. No cut-off for these calls is given here.

Assays:
[1] = system: Plasmodium berghei; assay: Antimalarial activity against Plasmodium berghei infected in mouse assessed as change in mean survival time at 1.25 mg/kg (reference value: 6.2 +/- 0.5 days); type: functional
[2] = system: Plasmodium berghei; assay: Antimalarial activity against Plasmodium berghei infected in mouse assessed as change in mean survival time at 80 mg/kg (reference value: 6.2 +/- 0.5 days); type: functional
[3] = system: Plasmodium berghei; assay: Antimalarial activity against Plasmodium berghei infected in mouse assessed as change in mean survival time at 10 mg/kg (reference value: 6.2 +/- 0.5 days); type: functional
[4] = system: Plasmodium berghei; assay: Antimalarial activity against Plasmodium berghei infected in mouse assessed as change in mean survival time at 2.5 mg/kg (reference value: 6.2 +/- 0.5 days); type: functional
[5] = system: Plasmodium berghei; assay: Antimalarial activity against Plasmodium berghei infected in mouse assessed as change in mean survival time at 5 mg/kg (reference value: 6.2 +/- 0.5 days); type: functional
[6] = system: Plasmodium berghei; assay: Antimalarial activity against Plasmodium berghei infected in mouse assessed as change in mean survival time at 40 mg/kg (reference value: 6.2 +/- 0.5 days); type: functional
[7] = system: Plasmodium berghei; assay: Antimalarial activity against Plasmodium berghei infected in mouse assessed as change in mean survival time at 20 mg/kg (reference value: 6.2 +/- 0.5 days); type: functional
[8] = system: Plasmodium cynomolgi; assay: Antimalarial activity against Plasmodium cynomolgi infected in rhesus monkey assessed as relapse time at 0.5 mg/kg qd for 7 days in presence of chloroquine; type: functional
[9] = system: Plasmodium cynomolgi; assay: Antimalarial activity against Plasmodium cynomolgi infected in rhesus monkey assessed as relapse time at 0.375 mg/kg qd for 7 days in presence of chloroquine; type: functional
[10] = system: Rhesus monkey; assay: Toxicity in rhesus monkey at 0.375 to 0.75 mg/kg; type: organism-based, Macaca mulatta; set-up: dose 0.375-0.75 mg/kg; details: in vivo
[11] = system: Plasmodium berghei; assay: Antimalarial activity against Plasmodium berghei infected in mouse assessed as change in mean survival time at 160 mg/kg (reference value: 6.2 +/- 0.5 days); type: functional
[12] = system: Mus musculus; assay: Toxicity in mouse infected with Plasmodium berghei assessed as mortality at 160 mg/kg after 2 to 5 days; type: organism-based; set-up: dose 160 mg/kg; details: in vivo
[13] = system: Mus musculus; assay: Toxicity in mouse infected with Plasmodium berghei assessed as mortality at 320 mg/kg after 2 to 5 days; type: organism-based; set-up: dose 320 mg/kg; details: in vivo
[14] = system: Mus musculus; assay: Toxicity in mouse infected with Plasmodium berghei assessed as mortality at 640 mg/kg after 2 to 5 days; type: organism-based; set-up: dose 640 mg/kg; details: in vivo
[15] = system: Plasmodium berghei; assay: Antimalarial activity against Plasmodium berghei infected in mouse assessed as change in mean survival time at 320 mg/kg (reference value: 6.2 +/- 0.5 days); type: functional
[16] = system: Plasmodium berghei; assay: Antimalarial activity against Plasmodium berghei infected in mouse assessed as change in mean survival time at 640 mg/kg (reference value: 6.2 +/- 0.5 days); type: functional
[17] = system: Plasmodium cynomolgi; assay: Antimalarial activity against Plasmodium cynomolgi infected in rhesus monkey assessed as cured animal at 0.75 mg/kg qd for 7 days measured after 105 days in presence of chloroquine; type: functional, organism-based; set-up: dose 0.75 mg/kg
In short: (§1)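 Test compounds were given as phosphate salts, with doses expressed as free base, once daily for 7 days together with chloroquine at 2.5 mg per kg body weight. An animal was scored as cured when thick blood films stayed parasite-negative for 105 days or more after the last dose.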

[18] = system: Plasmodium cynomolgi; assay: Antimalarial activity against Plasmodium cynomolgi infected in rhesus monkey assessed as cured animal at 0.375 mg/kg qd for 7 days measured after 105 days in presence of chloroquine; type: functional, organism-based; set-up: dose 0.375 mg/kg; in short: as §1
[19] = system: Plasmodium cynomolgi; assay: Antimalarial activity against Plasmodium cynomolgi infected in rhesus monkey assessed as cured animal at 0.5 mg/kg qd for 7 days measured after 105 days in presence of chloroquine; type: functional, organism-based; set-up: dose 0.5 mg/kg; in short: as §1

CCCCN(CCCC)CCC(O)c1cc2c(Cl)cc(Cl)cc2c2cc(C(F)(F)F)ccc12 (stereo in doubt; (-)-8) [HALOFANTRINE]
MST [1]: 0.1 days | MST ([2]; 80 mg/kg): 13.2 days | MST [3]: 5.1 days | MST [4]: 0.3 days | MST [5]: 1.5 days | MST ([6]; 40 mg/kg): 12.5 days | MST [7]: 8.9 days

COc1cc(NC(C)CCCN)c2ncccc2c1.O=P(O)(O)O.O=P(O)(O)O (stereo in doubt; (+)-5) [PRIMAQUINE PHOSPHATE]
Time [8]: 28 days | Time [9]: 10 days | Activity [10]: Toxic

CCCCN(CCCC)CCC(O)c1cc2c(Cl)cc(Cl)cc2c2cc(C(F)(F)F)ccc12 (stereo in doubt; (+)-8) [HALOFANTRINE]
MST [1]: 0.5 days | MST ([2]; 80 mg/kg): 16.9 days | MST [3]: 10.3 days | MST [4]: 3.1 days | MST [5]: 7.5 days | MST ([6]; 40 mg/kg): 14.5 days | MST [7]: 11.1 days

Nc1nc(N)c2c(n1)CCC(S(=O)(=O)c1ccc3ccccc3c1)C2 (racemic)
MST [1]: 4.9 days | MST [3]: 11.9 days | MST [4]: 7.5 days | MST [5]: 10.7 days

CCCCN(CCCC)CC(O)c1cc(-c2ccc(C(F)(F)F)cc2)nc(-c2ccc(C(F)(F)F)cc2)c1 (single isomer, unassigned; (-))
MST ([2]; 80 mg/kg): 13.1 days | MST [3]: 1.3 days | MST ([6]; 40 mg/kg): 10.5 days | MST [11]: 19.9 days | MST [7]: 3.1 days

Nc1nc(N)c2c(n1)CCC(S(=O)(=O)c1ccc3ccccc3c1)C2 (single isomer, unassigned; (-))
MST [1]: 1.3 days | MST [3]: 7.1 days | Activity [12]: Toxic | MST [4]: 3.1 days | MST [5]: 4.9 days | MST [7]: 11.3 days | Activity [13]: Toxic | Activity [14]: Toxic

COc1cc(NC(C)CCCN)c2ncccc2c1.O=P(O)(O)O.O=P(O)(O)O (single isomer, unassigned; (-)) [PRIMAQUINE PHOSPHATE]
Time [8]: 16 days | Time [9]: 11 days

CCCCN(CCCC)CC(O)c1cc(-c2ccc(C(F)(F)F)cc2)nc(-c2ccc(C(F)(F)F)cc2)c1 (stereo in doubt; (+)-2)
MST ([2]; 80 mg/kg): 25.6 days | MST [3]: 3.9 days | MST ([6]; 40 mg/kg): 18.1 days | MST [7]: 10.7 days

CCCCN(CCCC)CC(O)c1cc(-c2ccc(Cl)c(Cl)c2)nc2c(Cl)cc(Cl)cc12 (racemic)
MST [1]: 0.3 days | MST ([2]; 80 mg/kg): 22.9 days | MST [3]: 10.7 days | MST [4]: 4.1 days | MST [5]: 6.1 days | MST ([6]; 40 mg/kg): 11.9 days | MST [7]: 14.9 days

CCCCN(CCCC)CC(O)c1cc(-c2ccc(Cl)c(Cl)c2)nc2c(Cl)cc(Cl)cc12 (single isomer, unassigned; (+))
MST [1]: 0.5 days | MST [3]: 6.9 days | MST [4]: 0.5 days | MST [5]: 3.5 days | MST ([6]; 40 mg/kg): 11.8 days | MST [7]: 10 days

CCCCCCCN(CCCCCCC)CC(O)c1cc2ccccc2c2cc(Br)ccc12 (single isomer, unassigned; (+))
MST ([15]; 320 mg/kg): 9.3 days | MST [16]: 14.9 days | MST ([2]; 80 mg/kg): 4.1 days | MST ([6]; 40 mg/kg): 1.7 days | MST ([11]; 160 mg/kg): 6.7 days | MST [7]: 0.5 days

CCCCCCCN(CCCCCCC)CC(O)c1cc2ccccc2c2cc(Br)ccc12 (racemic)
MST ([15]; 320 mg/kg): 25.9 days | MST ([2]; 80 mg/kg): 11.3 days | MST ([6]; 40 mg/kg): 6.9 days | MST ([11]; 160 mg/kg): 15.3 days | MST [7]: 2.9 days

COc1cc(NC(C)CCCN)c2ncccc2c1 (racemic)
Activity [17]: Active | Activity [18]: inactive | Activity [19]: Active

CCCCCCCN(CCCCCCC)CC(O)c1cc2ccccc2c2cc(Br)ccc12 (stereo in doubt; (-)-3)
MST ([15]; 320 mg/kg): 6.1 days | MST [16]: 11.1 days | MST ([2]; 80 mg/kg): 3.9 days | MST ([6]; 40 mg/kg): 2.1 days | MST ([11]; 160 mg/kg): 5.3 days | MST [7]: 0.3 days

CCCCN(CCCC)CC(O)c1cc(-c2ccc(C(F)(F)F)cc2)nc(-c2ccc(C(F)(F)F)cc2)c1 (racemic)
MST [3]: 5.5 days | MST [7]: 8.6 days

CCCCN(CCCC)CCC(O)c1cc2c(Cl)cc(Cl)cc2c2cc(C(F)(F)F)ccc12 (racemic) [HALOFANTRINE]
MST [3]: 14.9 days | MST [5]: 9.3 days

COc1cc(NC(C)CCCN)c2ncccc2c1 (single isomer, unassigned; (-))
Activity [17]: Active

COc1cc(NC(C)CCCN)c2ncccc2c1 (stereo in doubt; (+)-5)
Activity [17]: Active

CCCCN(CCCC)CC(O)c1cc(-c2ccc(Cl)c(Cl)c2)nc2c(Cl)cc(Cl)cc12 (single isomer, unassigned; (-))
MST ([2]; 80 mg/kg): 9 days | MST ([6]; 40 mg/kg): 7.8 days | MST [11]: 12.8 days | MST [7]: 3.8 days

Nc1nc(N)c2c(n1)CCC(S(=O)(=O)c1ccc3ccccc3c1)C2 (single isomer, unassigned; (+))
MST [15]: 9.1 days | MST [2]: 4.5 days | MST [6]: 1.7 days | MST [11]: 6.9 days | MST [7]: 0.3 days
